ChEMBL document CHEMBL1123878, “Potential antitumor agents. 50. In vivo solid-tumor activity of derivatives of N-[2-(dimethylamino)ethyl]acridine-4-carboxamide” (J Med Chem, 1987)
Active and inactive are the calls of the source. The calls are words filed in the database; no cut-off is given here.

Key:
L1210 = experiment: Inhibition murine leukemia L1210 cell growth in culture; assay type: functional, cell-based; conditions: Mus musculus
Outline: (§1)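 IC50 is the drug concentration, in nM, that inhibits growth of the cultured cell line by 50%.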

[1] = Base strength is expressed as pKa, determined in water at 25 degrees Centigrade by spectrophotometric method.; assay type: physicochemical
[2] = Lipophilicity index (Rm) (HPLC); assay type: physicochemical
P388 [3] = experiment: Percent increase in life span of P388 cells compared to non treated, tumor-bearing controls when treated at the optimal dose of 225 mg/kg/day; IA denotes inactive; assay type: functional, organism-based; conditions: Mus musculus
P388 [4] = experiment: Percentage increase in life span of tumor bearing animals compared to non treated, tumor-bearing controls when treated at the optimal dose of 150 mg/kg/day intraperitoneally; IA denotes inactive; assay type: functional, organism-based; conditions: Mus musculus
Outline: (§2)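 Drug was given ip in 0.1 mL 30% v/v ethanol/water. For P388, 10^6 cells were inoculated ip and dosing was on days 1, 5 and 9, with >20% significant. For Lewis lung, 10^6 cells were inoculated iv and dosing was on days 5, 9 and 13, with >40% significant. The read-out is % lifespan increase over untreated controls.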

[5] = test system: Lewis lung carcinoma cell line; experiment: Percentage increase in life span of tumor bearing animals compared to non treated, tumor-bearing controls when treated at the optimal dose of 100 mg/kg/day intraperitoneally; IA denotes inactive; assay type: functional, organism-based; conditions: Mus musculus; outline: as §2
P388 [6] = experiment: Percentage increase in life span of tumor bearing animals compared to non treated, tumor-bearing controls when treated at the optimal dose of 225 mg/kg/day intraperitoneally; IA denotes inactive; assay type: functional, organism-based; conditions: Mus musculus; outline: as §2
[7] = test system: Lewis lung carcinoma cell line; experiment: Percentage increase in life span of tumor bearing animals compared to non treated, tumor-bearing controls when administered intraperitoneally; IA denotes inactive; assay type: functional; conditions: Mus musculus; outline: as §2
HCT-8 = experiment: Inhibition of human colon tumor (HCT-8) cell growth in culture; assay type: functional, cell-based; outline: as §1
P388 [8] = experiment: Percentage increase in life span of tumor bearing animals compared to non treated, tumor-bearing controls when treated at the optimal dose of 13.3 mg/kg/day intraperitoneally; assay type: functional; conditions: Mus musculus, P388, ip; route intraperitoneal
[9] = Selectivity ratio of IC50 of HCT to IC50 of L1210 cell lines; assay type: functional
P388 [10] = experiment: (§3) Percentage increase in life span of tumor bearing animals compared to non treated, tumor-bearing controls when treated at the optimal dose of 30 mg/kg/day intraperitoneally; assay type: functional; conditions: Mus musculus, P388, ip; route intraperitoneal
[11] = test system: Lewis lung carcinoma cell line; experiment: as §3; assay type: functional; conditions: Mus musculus, ip, route intraperitoneal
P388 [12] = experiment: Percentage increase in life span of tumor bearing animals compared to non treated, tumor-bearing controls when treated at the optimal dose of 4.5 mg/kg/day intraperitoneally; assay type: functional; conditions: Mus musculus, P388, ip; route intraperitoneal
[13] = test system: Lewis lung carcinoma cell line; experiment: Percentage increase in life span of tumor bearing animals compared to non treated, tumor-bearing controls when treated at the optimal dose of 4.5 mg/kg/day intraperitoneally; IA denotes inactive; assay type: functional, organism-based; conditions: Mus musculus; outline: as §2
P388 [14] = experiment: (§4) Percentage increase in life span of tumor bearing animals compared to non treated, tumor-bearing controls when treated at the optimal dose of 65 mg/kg/day intraperitoneally; assay type: functional; conditions: Mus musculus, P388, ip; route intraperitoneal
[15] = test system: Lewis lung carcinoma cell line; experiment: as §4; assay type: functional; conditions: Mus musculus, ip, route intraperitoneal
[16] = test system: Lewis lung carcinoma cell line; experiment: Percentage increase in life span of tumor bearing animals compared to non treated, tumor-bearing controls when treated at the optimal dose of 150 mg/kg/day ip (LL); assay type: functional; conditions: Mus musculus
P388 [17] = experiment: Percentage increase in life span of tumor bearing animals compared to non treated, tumor-bearing controls when treated at the optimal dose of 225 mg/kg/day ip (P388); assay type: functional; conditions: Mus musculus, route intraperitoneal
P388 [18] = experiment: (§5) Percentage increase in life span of compound-treated, tumor bearing animals compared to non treated, tumor-bearing controls when treated at the optimal dose of 100 mg/kg; assay type: functional; conditions: Mus musculus
[19] = test system: Lewis lung carcinoma cell line; experiment: as §5; assay type: functional; conditions: Mus musculus
P388 [20] = experiment: (§6) Percentage increase in life span of tumor bearing animals compared to non treated, tumor-bearing controls when treated at the optimal dose of 65 mg/kg/day intraperitoneally; IA denotes inactive; assay type: functional, organism-based; conditions: Mus musculus; outline: as §2
[21] = test system: Lewis lung carcinoma cell line; experiment: as §6; assay type: functional, organism-based; conditions: Mus musculus; outline: as §2
Nucleic Acid [22] = experiment: Binding constant to poly(dG-dC)DNA by ethidium bromide displacement; assay type: nucleic-acid assay
Outline: (§7)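 Association constants derived from the drug concentration displacing 50% of bound ethidium from the polynucleotide, assuming competitive binding of drug and ethidium to DNA.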

Nucleic Acid [23] = experiment: Binding constant to poly(dA-dT)DNA by ethidium bromide displacement; assay type: nucleic-acid assay; outline: as §7
P388 [24] = experiment: Percent increase in life span of P388 tumor bearing animals compared to non treated, tumor-bearing controls when treated at the optimal dose of 150 mg/kg/day; IA denotes inactive; assay type: functional, organism-based; conditions: Mus musculus
P388 [25] = experiment: Percentage increase in life span of tumor bearing animals compared to non treated, tumor-bearing controls when treated at the optimal dose of 13.3 mg/kg/day ip (P388); assay type: functional; conditions: Mus musculus, route intraperitoneal
[26] = test system: Lewis lung carcinoma cell line; experiment: Percentage increase in life span of tumor bearing animals compared to non treated, tumor-bearing controls when treated at the optimal dose of 20 mg/kg/day ip (LL); assay type: functional, organism-based; conditions: Mus musculus
P388 [27] = experiment: Percentage increase in life span of tumor bearing animals compared to non treated, tumor-bearing controls when treated at the optimal dose of 66 mg/kg/day intraperitoneally; assay type: functional; conditions: Mus musculus, P388, ip; route intraperitoneal
P388 [28] = experiment: Percentage increase in life span of tumor (P388 cells) bearing animals compared to non treated, tumor-bearing controls when treated at the optimal dose of 45 mg/kg/day; IA denotes inactive; assay type: functional, organism-based; conditions: Mus musculus
[29] = test system: Lewis lung carcinoma cell line; experiment: Percentage increase in life span of tumor bearing animals compared to non treated, tumor-bearing controls when treated at the optimal dose of 45 mg/kg/day intraperitoneally; assay type: functional; conditions: Mus musculus, ip, route intraperitoneal
P388 [30] = experiment: (§8) Percentage increase in life span of tumor bearing animals compared to non treated, tumor-bearing controls when treated at the optimal dose of 20 mg/kg/day intraperitoneally; assay type: functional; conditions: Mus musculus, P388, ip; route intraperitoneal
[31] = test system: Lewis lung carcinoma cell line; experiment: as §8; assay type: functional; conditions: Mus musculus, ip, route intraperitoneal
P388 [32] = experiment: Percentage increase in life span of compound-treated, tumor bearing animals compared to non treated, tumor-bearing controls when treated at the optimal dose of 150 mg/kg/day intraperitoneally; assay type: functional; conditions: Mus musculus, P388, ip; route intraperitoneal
[33] = test system: Lewis lung carcinoma cell line; experiment: Percentage increase in life span of tumor bearing animals compared to non treated, tumor-bearing controls when treated at the optimal dose of 150 mg/kg/day intraperitoneally; assay type: functional; conditions: Mus musculus, ip, route intraperitoneal
P388 [34] = experiment: Percentage increase in life span of tumor bearing animals compared to non treated, tumor-bearing controls when treated at the optimal dose of 100 mg/kg/day ip (P388); assay type: functional; conditions: Mus musculus, route intraperitoneal

SMILES	IC50 (L1210) [nM]	pKa [1]	Rm [2]	IC50 (HCT-8) [nM]	Ratio [9]	other results
CN(C)CCNC(=O)c1ccc2nc3ccccc3cc2c1.Cl.Cl	9300	4.37	-0.57			ILS (P388 [3]): inactive
CN(C)CCNC(=O)c1ccc2cc3ccccc3nc2c1.Cl.Cl	8100	3.94	-0.53			ILS (P388 [4]): inactive
Cc1ccc2cc3ccccc3nc2c1C(=O)NCCN(C)C.Cl.Cl	12700		-0.21			ILS [5]: inactive; ILS (P388 [6]): inactive
Cl.Cl.NCCNC(=O)c1cccc2cc3ccccc3nc12	275		-0.28	1600	5.8	ILS [7]: inactive; ILS at 13.3 mg/kg/day (P388 [8]): 24%
Cc1cccc2cc3cccc(C(=O)NCCN(C)C)c3nc12.Cl.Cl	4.3		-0.17	54	12.6	ILS at 30 mg/kg/day (P388 [10]): 87%; ILS at 30 mg/kg/day [11]: 120%
COc1ccc(C(=O)NCCN(C)C)c2nc3ccccc3cc12.Cl.Cl	8.8	3.81	-0.13	115	13.1	ILS at 30 mg/kg/day (P388 [10]): 205%
CN(C)CCNC(=O)c1cccc2c(N)c3ccccc3nc12			-1.11	55	3.7	ILS at 4.5 mg/kg/day (P388 [12]): 98%; ILS [13]: inactive
CN(C)CCNC(=O)c1cccc2cc3c(Cl)cccc3nc12.Cl.Cl.Cl	160		0.01	790	4.9	ILS at 65 mg/kg/day (P388 [14]): 102%; ILS at 65 mg/kg/day [15]: 63%
CN(C)CCCCCNC(=O)c1cccc2cc3ccccc3nc12.Cl	450		0.12	1800	4	ILS at 150 mg/kg/day ([16]; route intraperitoneal): 83%; ILS at 225 mg/kg/day (P388 [17]): 34%
Cc1ccc2cc3cccc(C(=O)NCCN(C)C)c3nc2c1.Cl.Cl	121		-0.1	658	5.4 Ratio	ILS at 100 mg/kg (P388 [18]): 82%; ILS at 100 mg/kg [19]: 106%
CNCCNC(=O)c1cccc2cc3ccccc3nc12.Cl.Cl	240		-0.27	620	2.6	ILS (P388 [20]): inactive; ILS [21]: inactive
CN(C)CCNC(=O)c1cccc2nc3ccccc3cc12.Cl.Cl	17900	4.24	-0.56			Log K (Nucleic Acid [22]): 7.7; Log K (Nucleic Acid [23]): 6.87; ILS (P388 [24]): inactive
Cl.Cl.O=C(NCCNCCO)c1cccc2cc3ccccc3nc12	240		-0.22	1800	7.5	ILS at 13.3 mg/kg/day (P388 [25]): 22%; ILS [26]: inactive
CN(C)CCNC(=O)c1cccc2cc3ccccc3nc12.Cl.Cl	105	3.54	-0.2	900	8.6	ILS at 66 mg/kg/day (P388 [27]): 91%
Cc1c2ccccc2nc2c(C(=O)NCCN(C)C)cccc12.Cl.Cl	150	4.34	-0.33	160	1.1	IA (P388 [28]): inactive
COc1cccc2cc3cccc(C(=O)NCCN(C)C)c3nc12.Cl	12	3.87	-0.31	180	15	ILS at 45 mg/kg/day [29]: 54%; ILS at 65 mg/kg/day (P388 [14]): 70%
CN(C)CCNC(=O)c1cccc2cc3cccc(Cl)c3nc12.Cl.Cl	6.9		-0.21			ILS at 20 mg/kg/day (P388 [30]): 91%; ILS at 20 mg/kg/day [31]: 92%
CN(C)CCNC(=O)c1cccc2cc3ccc(Cl)cc3nc12.Cl	6.4		-0.06	350	54	ILS at 65 mg/kg/day [15]: 91%
Cc1cccc2nc3c(C(=O)NCCN(C)C)cccc3cc12.Cl.Cl.O.O	140		-0.12	980	7	ILS at 150 mg/kg/day (P388 [32]): 61%; ILS at 150 mg/kg/day [33]: 60%
CN(C)CCCCCCNC(=O)c1cccc2cc3ccccc3nc12.Cl	550		0.28	1960	3.6	ILS [16]: inactive; ILS at 100 mg/kg/day (P388 [34]): 32%
